ChEMBL document CHEMBL1136094, “Novel, potent and selective cyclin D1/CDK4 inhibitors: indolo[6,7-a]pyrrolo[3,4-c]carbazoles” (Bioorg Med Chem Lett, 2003)

Columns and labels:
[1] = target: Cyclin-dependent kinase 5/CDK5 activator 1 (Homo sapiens) (UniProt Q00535+Q15078); assay: Inhibition of Cyclin-dependent kinase 5-p35nck5a at 500 nM; format: protein-complex assay; set-up: scale not given: the % may be the effect or the level left
Outline: (§1)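 Panel profiling of isolated kinases with inhibitor at 100 nM and 500 nM. […] Remaining kinase activity is expressed as % of control and is the mean of duplicate assays.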

[2] = target: Casein kinase I (Homo sapiens) (UniProt Q9HCP0+P78368+P48730+P49674+P48729); assay: Inhibition of CK1 kinase at 100 nM; format: protein assay; set-up: scale not given: the % may be the effect or the level left; outline: as §1
[3] = target: Mitogen-activated protein kinase 10 (Homo sapiens) (UniProt P53779); assay: Inhibition of c-Jun N-terminal kinase 3 at 500 nM; set-up: scale not given: the % may be the effect or the level left
Sequence of Mitogen-activated protein kinase 10 (Homo sapiens) (P53779 whole entry): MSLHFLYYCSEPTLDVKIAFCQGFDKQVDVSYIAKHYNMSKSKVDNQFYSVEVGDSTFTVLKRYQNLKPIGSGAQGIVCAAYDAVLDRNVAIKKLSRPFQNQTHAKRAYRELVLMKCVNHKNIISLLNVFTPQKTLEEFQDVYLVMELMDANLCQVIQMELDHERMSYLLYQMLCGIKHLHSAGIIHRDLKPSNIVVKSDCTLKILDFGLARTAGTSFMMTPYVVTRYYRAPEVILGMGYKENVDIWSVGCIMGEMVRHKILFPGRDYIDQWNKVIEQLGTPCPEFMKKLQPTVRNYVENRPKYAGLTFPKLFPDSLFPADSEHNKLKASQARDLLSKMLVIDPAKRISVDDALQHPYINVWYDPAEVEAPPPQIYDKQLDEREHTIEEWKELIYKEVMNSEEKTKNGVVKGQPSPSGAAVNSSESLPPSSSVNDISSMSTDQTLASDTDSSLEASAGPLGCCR
Outline: (§2)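 Panel of 39 kinases, each tested at 100 and 500 nM inhibitor. […] Activity is expressed as % of control and is the mean of duplicate assays.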

[4] = target: Mitogen-activated protein kinase 12 (Homo sapiens) (UniProt P53778); assay: Inhibition of Stress activated protein kinase 3 at 100 nM; set-up: scale not given: the % may be the effect or the level left; outline: as §2
Sequence of Mitogen-activated protein kinase 12 (Homo sapiens) (P53778 whole entry): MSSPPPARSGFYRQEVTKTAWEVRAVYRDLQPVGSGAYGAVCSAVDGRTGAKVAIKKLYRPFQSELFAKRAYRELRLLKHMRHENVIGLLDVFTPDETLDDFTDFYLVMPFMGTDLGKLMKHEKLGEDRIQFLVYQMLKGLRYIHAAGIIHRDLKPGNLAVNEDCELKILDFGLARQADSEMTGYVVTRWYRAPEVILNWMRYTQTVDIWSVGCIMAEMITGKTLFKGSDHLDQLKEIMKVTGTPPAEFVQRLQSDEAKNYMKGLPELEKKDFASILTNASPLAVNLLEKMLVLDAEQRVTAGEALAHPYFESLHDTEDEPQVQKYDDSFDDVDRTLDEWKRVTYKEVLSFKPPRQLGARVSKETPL

[5] = target: Inhibitor of nuclear factor kappa-B kinase subunit beta (Homo sapiens) (UniProt O14920); assay: Inhibition of I-kappa-B-kinase beta at 500 nM; set-up: scale not given: the % may be the effect or the level left; outline: as §1
[6] = target: Cyclin-dependent kinase 2/cyclin A (Homo sapiens) (UniProt P24941+P20248+P78396); assay: Inhibition of Cyclin A-cyclin-dependent kinase 2 at 500 nM; format: protein-complex assay; set-up: scale not given: the % may be the effect or the level left; outline: as §1
[7] = target: Ribosomal protein S6 kinase alpha-5 (Homo sapiens) (UniProt O75582); assay: Inhibition of MSK-1 kinase at 500 nM; set-up: scale not given: the % may be the effect or the level left; outline: as §1
[8] = target: Ribosomal protein S6 kinase (P70S6K) (Homo sapiens) (UniProt Q9UBS0+P23443); assay: Inhibition of Ribosomal protein S6 kinase (p70S6K) at 100 nM; format: protein-complex assay; set-up: scale not given: the % may be the effect or the level left; outline: as §2
[9] = target: Protein kinase C gamma type (Homo sapiens) (UniProt P05129); assay: Inhibition of Protein kinase C gamma at 100 nM; set-up: scale not given: the % may be the effect or the level left; outline: as §1
[10] = target: MAP kinase-activated protein kinase 5 (Homo sapiens) (UniProt Q8IW41); assay: Inhibition of Protein kinase PRAK at 100 nM; set-up: scale not given: the % may be the effect or the level left; outline: as §2
[11] = target: Dual specificity mitogen-activated protein kinase kinase 1 (Homo sapiens) (UniProt Q02750); assay: Inhibition of Mitogen activated protein kinase kinase kinase 1 at 100 nM; set-up: scale not given: the % may be the effect or the level left
Sequence of Dual specificity mitogen-activated protein kinase kinase 1 (Homo sapiens) (Q02750 whole entry): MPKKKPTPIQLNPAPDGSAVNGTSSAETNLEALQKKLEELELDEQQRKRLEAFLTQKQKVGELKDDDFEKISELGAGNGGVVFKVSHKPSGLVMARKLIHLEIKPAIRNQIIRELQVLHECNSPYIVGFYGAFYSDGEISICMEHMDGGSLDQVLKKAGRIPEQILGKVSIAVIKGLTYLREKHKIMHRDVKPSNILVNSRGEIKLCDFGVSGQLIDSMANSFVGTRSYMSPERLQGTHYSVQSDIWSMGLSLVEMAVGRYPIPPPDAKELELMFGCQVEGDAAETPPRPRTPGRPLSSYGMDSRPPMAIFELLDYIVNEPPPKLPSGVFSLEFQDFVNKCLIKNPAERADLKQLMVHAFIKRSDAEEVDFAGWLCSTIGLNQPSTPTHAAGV

[12] = target: Cyclin-dependent kinase 4 (Homo sapiens) (UniProt P11802); assay: Inhibition of Rb phosphorylation at the CDK4 specific Ser780 residue (1 fold increase over control) after 24 hr incubation in HCT116 cells; format: functional, cell-based; details: HCT-116, concentration not given here
[13] = target: Tyrosine-protein kinase ZAP-70 (Homo sapiens) (UniProt P43403); assay: Inhibition of Zeta-chain (TCR) associated protein kinase 70 kDa (ZAP70) at 100 nM; set-up: scale not given: the % may be the effect or the level left; outline: as §2
Sequence of Tyrosine-protein kinase ZAP-70 (Homo sapiens) (P43403 whole entry): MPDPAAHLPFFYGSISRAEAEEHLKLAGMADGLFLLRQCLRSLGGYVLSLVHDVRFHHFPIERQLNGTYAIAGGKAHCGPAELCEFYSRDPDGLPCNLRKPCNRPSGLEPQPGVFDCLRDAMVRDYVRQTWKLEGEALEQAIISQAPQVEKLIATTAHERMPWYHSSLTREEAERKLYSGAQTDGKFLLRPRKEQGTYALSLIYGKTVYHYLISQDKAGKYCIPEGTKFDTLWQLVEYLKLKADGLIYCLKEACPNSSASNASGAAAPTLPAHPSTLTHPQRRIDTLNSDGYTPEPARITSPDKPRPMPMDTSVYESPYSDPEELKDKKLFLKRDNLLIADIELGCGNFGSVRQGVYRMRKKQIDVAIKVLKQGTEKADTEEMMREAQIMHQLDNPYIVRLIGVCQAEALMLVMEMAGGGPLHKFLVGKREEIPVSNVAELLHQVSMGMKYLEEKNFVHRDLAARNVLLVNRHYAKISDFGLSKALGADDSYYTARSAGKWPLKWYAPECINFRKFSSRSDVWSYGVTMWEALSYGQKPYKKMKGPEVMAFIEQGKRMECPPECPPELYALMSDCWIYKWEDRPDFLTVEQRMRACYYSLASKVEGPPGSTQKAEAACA

[14] = target: Dual specificity mitogen-activated protein kinase kinase 4 (Homo sapiens) (UniProt P45985); assay: Inhibition of mitogen-activated protein kinase kinase 4 at 500 nM; set-up: scale not given: the % may be the effect or the level left; outline: as §2
[15] = Inhibition of AMP-activated Protein Kinase at 100 nM; set-up: scale not given: the % may be the effect or the level left; outline: as §1
[16] = target: Proto-oncogene tyrosine-protein kinase Src (Homo sapiens) (UniProt P12931); assay: Inhibition of c-Src protein tyrosine kinase at 100 nM; set-up: scale not given: the % may be the effect or the level left; outline: as §2
Sequence of Proto-oncogene tyrosine-protein kinase Src (Homo sapiens) (P12931 2-536 limits assumed): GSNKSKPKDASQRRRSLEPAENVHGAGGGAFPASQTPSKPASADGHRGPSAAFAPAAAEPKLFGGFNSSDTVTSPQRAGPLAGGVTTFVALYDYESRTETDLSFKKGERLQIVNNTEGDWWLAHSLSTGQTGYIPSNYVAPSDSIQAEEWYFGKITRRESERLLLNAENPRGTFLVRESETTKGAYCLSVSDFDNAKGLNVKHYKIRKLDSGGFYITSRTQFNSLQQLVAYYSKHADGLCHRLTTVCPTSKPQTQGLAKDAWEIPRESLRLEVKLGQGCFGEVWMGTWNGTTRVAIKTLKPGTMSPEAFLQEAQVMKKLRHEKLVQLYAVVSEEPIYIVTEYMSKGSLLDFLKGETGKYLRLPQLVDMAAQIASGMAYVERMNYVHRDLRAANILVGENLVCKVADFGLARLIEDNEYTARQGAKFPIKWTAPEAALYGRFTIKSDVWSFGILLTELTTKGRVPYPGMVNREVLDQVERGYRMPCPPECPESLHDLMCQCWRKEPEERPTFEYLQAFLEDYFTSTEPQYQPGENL

[17] = target: Serine/threonine-protein kinase Sgk1 (Homo sapiens) (UniProt O00141); assay: Inhibition of Serum/glucocorticoid regulated kinase at 100 nM; set-up: scale not given: the % may be the effect or the level left; outline: as §2
[18] = target: 3-phosphoinositide-dependent protein kinase 1 (Homo sapiens) (UniProt O15530); assay: Inhibition of PDK1 kinase at 500 nM; set-up: scale not given: the % may be the effect or the level left; outline: as §1
Sequence of 3-phosphoinositide-dependent protein kinase 1 (Homo sapiens) (O15530 whole entry): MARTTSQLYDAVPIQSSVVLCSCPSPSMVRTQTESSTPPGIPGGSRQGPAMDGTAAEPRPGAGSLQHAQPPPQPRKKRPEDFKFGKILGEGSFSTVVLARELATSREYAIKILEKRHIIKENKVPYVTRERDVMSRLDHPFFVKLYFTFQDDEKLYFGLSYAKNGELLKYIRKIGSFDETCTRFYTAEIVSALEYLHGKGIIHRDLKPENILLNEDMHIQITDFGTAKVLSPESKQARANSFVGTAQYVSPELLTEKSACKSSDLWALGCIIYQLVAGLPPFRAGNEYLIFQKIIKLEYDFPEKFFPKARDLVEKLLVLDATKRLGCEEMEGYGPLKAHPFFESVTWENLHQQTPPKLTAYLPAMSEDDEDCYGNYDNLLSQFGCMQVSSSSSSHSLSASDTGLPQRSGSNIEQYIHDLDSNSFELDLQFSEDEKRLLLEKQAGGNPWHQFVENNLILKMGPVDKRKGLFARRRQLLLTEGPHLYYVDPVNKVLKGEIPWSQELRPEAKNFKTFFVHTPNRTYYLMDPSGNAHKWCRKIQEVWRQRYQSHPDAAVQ

[19] = target: Casein kinase II (Homo sapiens) (UniProt P67870+P68400+P19784); assay: Inhibition of CK2 kinase at 100 nM; format: protein-complex assay; set-up: scale not given: the % may be the effect or the level left; outline: as §1
[20] = target: Proto-oncogene tyrosine-protein kinase Src (Homo sapiens) (UniProt P12931); assay: Inhibition of c-Src protein tyrosine kinase at 500 nM; set-up: scale not given: the % may be the effect or the level left; outline: as §2
[21] = target: Glycogen synthase kinase-3 beta (Homo sapiens, UniProt P49841); assay: Inhibition of Glycogen synthase kinase-3 beta
[22] = Inhibition of AMP-activated Protein Kinase at 500 nM; set-up: scale not given: the % may be the effect or the level left; outline: as §1
[23] = target: Tyrosine-protein kinase Lck (Homo sapiens) (UniProt P06239); assay: Inhibition of p56 Lck tyrosine kinase at 100 nM; set-up: scale not given: the % may be the effect or the level left; outline: as §2
Sequence of Tyrosine-protein kinase Lck (Homo sapiens) (P06239 2-509 limits assumed): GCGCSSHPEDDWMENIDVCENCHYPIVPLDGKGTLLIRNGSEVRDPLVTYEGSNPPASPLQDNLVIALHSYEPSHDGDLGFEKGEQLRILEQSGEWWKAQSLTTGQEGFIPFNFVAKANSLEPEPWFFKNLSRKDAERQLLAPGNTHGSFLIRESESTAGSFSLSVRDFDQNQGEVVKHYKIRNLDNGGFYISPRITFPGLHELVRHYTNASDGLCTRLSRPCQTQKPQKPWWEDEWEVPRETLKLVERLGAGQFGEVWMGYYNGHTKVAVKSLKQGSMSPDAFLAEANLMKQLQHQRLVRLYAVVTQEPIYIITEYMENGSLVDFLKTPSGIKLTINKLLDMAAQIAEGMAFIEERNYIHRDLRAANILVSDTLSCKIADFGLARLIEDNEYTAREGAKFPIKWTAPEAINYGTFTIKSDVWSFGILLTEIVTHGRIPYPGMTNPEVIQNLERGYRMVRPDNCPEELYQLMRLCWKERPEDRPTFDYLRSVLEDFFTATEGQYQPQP

[24] = target: Mitogen-activated protein kinase 12 (Homo sapiens) (UniProt P53778); assay: Inhibition of Stress activated protein kinase 3 at 500 nM; set-up: scale not given: the % may be the effect or the level left; outline: as §2
[25] = target: Serine/threonine-protein kinase N2 (Homo sapiens) (UniProt Q16513); assay: Inhibition of PRK2 at 500 nM; set-up: scale not given: the % may be the effect or the level left; outline: as §1
Sequence of Serine/threonine-protein kinase N2 (Homo sapiens) (Q16513 whole entry, looked up): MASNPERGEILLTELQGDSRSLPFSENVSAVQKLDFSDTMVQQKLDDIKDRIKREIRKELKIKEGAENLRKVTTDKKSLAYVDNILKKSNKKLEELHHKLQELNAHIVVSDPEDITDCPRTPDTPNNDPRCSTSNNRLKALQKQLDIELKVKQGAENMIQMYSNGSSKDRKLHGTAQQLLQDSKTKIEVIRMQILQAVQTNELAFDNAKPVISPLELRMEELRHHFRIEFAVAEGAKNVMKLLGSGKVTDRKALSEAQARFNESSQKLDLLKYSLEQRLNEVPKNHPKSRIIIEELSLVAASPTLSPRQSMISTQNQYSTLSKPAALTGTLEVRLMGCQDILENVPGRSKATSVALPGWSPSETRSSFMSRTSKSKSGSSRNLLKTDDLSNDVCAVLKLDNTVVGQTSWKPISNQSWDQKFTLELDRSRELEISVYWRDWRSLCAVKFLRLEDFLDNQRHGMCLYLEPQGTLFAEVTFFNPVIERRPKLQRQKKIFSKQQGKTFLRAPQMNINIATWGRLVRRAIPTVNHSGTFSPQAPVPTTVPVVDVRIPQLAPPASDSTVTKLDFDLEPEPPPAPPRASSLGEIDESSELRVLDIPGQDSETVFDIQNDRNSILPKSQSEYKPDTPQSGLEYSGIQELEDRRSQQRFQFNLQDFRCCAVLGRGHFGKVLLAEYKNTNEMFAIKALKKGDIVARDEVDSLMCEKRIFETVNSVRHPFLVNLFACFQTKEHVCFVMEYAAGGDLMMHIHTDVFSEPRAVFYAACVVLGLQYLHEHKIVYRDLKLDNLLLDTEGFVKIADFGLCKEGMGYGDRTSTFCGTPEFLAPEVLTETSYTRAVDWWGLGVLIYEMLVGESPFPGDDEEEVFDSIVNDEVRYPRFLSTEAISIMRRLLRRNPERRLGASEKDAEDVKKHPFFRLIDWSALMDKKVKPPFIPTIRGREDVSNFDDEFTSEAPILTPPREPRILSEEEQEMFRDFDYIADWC

[26] = target: 3-phosphoinositide-dependent protein kinase 1 (Homo sapiens) (UniProt O15530); assay: Inhibition of PDK1 kinase at 100 nM; set-up: scale not given: the % may be the effect or the level left; outline: as §1
[27] = Percent control against SKG at compound concentration of 500 nM; outline: as §2
[28] = target: Tyrosine-protein kinase Blk (Homo sapiens) (UniProt P51451); assay: Inhibition of B lymphoid tyrosine kinase at 100 nM; set-up: scale not given: the % may be the effect or the level left; outline: as §1
Sequence of Tyrosine-protein kinase Blk (Homo sapiens) (P51451 2-505 limits assumed): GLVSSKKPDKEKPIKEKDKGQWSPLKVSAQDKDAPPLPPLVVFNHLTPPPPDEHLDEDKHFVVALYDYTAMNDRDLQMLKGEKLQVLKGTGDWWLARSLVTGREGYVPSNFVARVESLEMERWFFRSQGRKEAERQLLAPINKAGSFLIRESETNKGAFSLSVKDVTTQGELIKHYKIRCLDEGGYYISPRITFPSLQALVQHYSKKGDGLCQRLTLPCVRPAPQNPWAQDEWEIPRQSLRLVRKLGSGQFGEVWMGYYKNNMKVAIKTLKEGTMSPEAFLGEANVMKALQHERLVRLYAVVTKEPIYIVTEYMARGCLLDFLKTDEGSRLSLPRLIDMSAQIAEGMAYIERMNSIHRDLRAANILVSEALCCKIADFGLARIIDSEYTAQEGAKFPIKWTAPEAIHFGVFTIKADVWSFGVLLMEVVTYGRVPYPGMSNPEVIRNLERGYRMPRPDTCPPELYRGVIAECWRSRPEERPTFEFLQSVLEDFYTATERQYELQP

[29] = target: Tyrosine-protein kinase Lck (Homo sapiens) (UniProt P06239); assay: Inhibition of p56 Lck tyrosine kinase at 500 nM; set-up: scale not given: the % may be the effect or the level left; outline: as §2
[30] = target: Protein kinase C beta type (Homo sapiens) (UniProt P05771); assay: Inhibition of Protein kinase C beta 2 at 500 nM; set-up: scale not given: the % may be the effect or the level left; outline: as §1
[31] = target: CDK3/cyclin E (Homo sapiens) (UniProt P24864+O96020+Q00526); assay: Inhibition of Cyclin E-cyclin-dependent kinase 3 at 500 nM; format: protein-complex assay; set-up: scale not given: the % may be the effect or the level left; outline: as §1
[32] = target: Serine/threonine-protein kinase Chk2 (Homo sapiens) (UniProt O96017); assay: Inhibition of Serine/threonine-protein kinase Chk2 at 100 nM; set-up: scale not given: the % may be the effect or the level left; outline: as §2
HCT-116 = assay: In vitro antiproliferative activity against human carcinoma cell line HCT116 (colon); format: functional, cell-based
[33] = target: Mitogen-activated protein kinase 10 (Homo sapiens) (UniProt P53779); assay: Inhibition of c-Jun N-terminal kinase 3 at 100 nM; set-up: scale not given: the % may be the effect or the level left; outline: as §2
[34] = target: MAP kinase-activated protein kinase 2 (Homo sapiens) (UniProt P49137); assay: Inhibition of mitogen-activated protein kinase-activated protein kinase 2 at 500 nM; set-up: scale not given: the % may be the effect or the level left; outline: as §2
TGF-beta receptor type-2 = TGF-beta receptor type-2 (Homo sapiens, UniProt P37173); assay: Inhibition of TGF-beta type II receptor
NCI-H460 = assay: In vitro antiproliferative activity against human carcinoma cell line H460 (lung); format: functional, cell-based
[35] = target: Dual specificity mitogen-activated protein kinase kinase 6 (Homo sapiens) (UniProt P52564); assay: Inhibition of mitogen-activated protein kinase kinase 6 at 100 nM; set-up: scale not given: the % may be the effect or the level left; outline: as §2
[36] = target: Tyrosine-protein kinase ZAP-70 (Homo sapiens) (UniProt P43403); assay: Inhibition of Zeta-chain (TCR) associated protein kinase 70 kDa (ZAP70) at 500 nM; set-up: scale not given: the % may be the effect or the level left; outline: as §2
[37] = target: cAMP-dependent protein kinase (PKA) (Homo sapiens, UniProt P22694+P17612+P22612); assay: Inhibitory activity against Protein kinase A (Histone); format: protein assay
[38] = target: Rho-associated protein kinase 2 (Homo sapiens) (UniProt O75116); assay: Inhibition of Protein kinase ROCK2 at 500 nM; set-up: scale not given: the % may be the effect or the level left; outline: as §2
[39] = target: Serine/threonine-protein kinase N2 (Homo sapiens) (UniProt Q16513); assay: Inhibition of PRK2 at 100 nM; set-up: scale not given: the % may be the effect or the level left; outline: as §1
[40] = target: Serine/threonine-protein kinase Chk1 (Homo sapiens) (UniProt O14757); assay: Inhibition of Serine/threonine-protein kinase Chk1 at 100 nM; set-up: scale not given: the % may be the effect or the level left; outline: as §2
[41] = target: Tyrosine-protein kinase Blk (Homo sapiens) (UniProt P51451); assay: Inhibition of B lymphoid tyrosine kinase at 500 nM; set-up: scale not given: the % may be the effect or the level left; outline: as §1
[42] = target: Cyclin-dependent kinase 2/cyclin E (Homo sapiens, UniProt P24941); assay: Inhibitory activity against Cyclin E-cyclin-dependent kinase 2 in enzymatic assay by measuring phosphorylation of RbING; format: protein-complex assay

Cn1ccc2ccc3c4[nH]c5c(CCCN[C@H]6CC[C@H](O)CC6)cccc5c4c4c(c3c21)C(=O)NC4=O
Control [1]: 62% | Control [2]: 98% | Control [3]: 97% | Control [4]: 107% | Control [5]: 106% | Control [6]: 42% | Control [7]: 90% | Control [8]: 93% | Control [9]: 105% | Control [10]: 86% | Control [11]: 95% | inhibition [12]: 45% | Control [13]: 134% | Control [14]: 84% | Control [15]: 98% | Control [16]: 100% | Control [17]: 94% | Control [18]: 65% | Control [19]: 99% | Control [20]: 91% | IC50 [21]: > 20000 nM | Control [22]: 95% | Control [23]: 98% | Control [24]: 109% | Control [25]: 88% | Control [26]: 104% | Control [27]: 84% | Control [28]: 74% | Control [29]: 60% | Control [30]: 59% | Control [31]: 63% | Control [32]: 84% | IC50 (HCT-116): 1050 nM | Control [33]: 105% | Control [34]: 104% | IC50 (TGF-beta receptor type-2): > 20000 nM | IC50 (NCI-H460): 1670 nM | Control [35]: 100% | Control [36]: 107% | IC50 [37]: 2930 nM | Control [38]: 62% | Control [39]: 97% | Control [40]: 86% | Control [41]: 14% | IC50 [42]: 1030 nM
